Screening results (PubChem BioAssay)
The list is not random: actives were taken first. Their share in the collection is about 3.1%.
INS-1E GSIS act = primary screen for activators of insulin secretion dependent on glucose, INS-1E cells, GLuc reporter luminescence; AID 743287; INS-1E GLuc reporter insulin secretion, 2-3 h; activation, % at 16.6 µM; 370,000 tested, 0.61% active;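 active = lowest replicate activation of at least 40%, so every replicate reaches that level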
miR122 inh = miR-122 inhibition in Huh7 cells. Huh7 miR-122 Renilla luciferase sensor, 48 h; neutral wells = 0, positive control = 100. activation (reporter increase), % at 12.5 µM. 340,000 tested, 0.3% active;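 active = mean replicate activation score at least 90 and every replicate individually at or above 90; inconclusive = only one of the two criteria met; inactive = neither criterion met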;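 note: higher luciferase means less miR-122 activity so hits act as miR-122 inhibitors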
Cneo AK release = causes C. neoformans cell lysis; lysis activity, % at 15 µM; adenylate kinase release luminescence, 4 h; normalised: neutral wells 0, clomiphene wells 100; 360,000 tested, 0.2% active; AID 651654;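 active = mean lysis activity across replicates of at least 80%, whatever share of replicates individually reach that level; inactive = mean lysis activity below 80%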
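Schedule: static 4 h at 37 °C with compound, 1 h detection; system: C. neoformans cells; benchmarks: Clomiphene as positive control; buffer or medium: fresh YPD medium; measure: luminescence rise reflecting yeast cell lysis; measured by: luminescent adenylate kinase detection reagent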
rRNA inh HTS = inhibits bacterial ribosomal RNA function over humanized ribosomes. E. coli WT GFP vs humanized-ribosome RFP mutants, fluorescence, 24 h; hits give low values; DMSO median 0, no signal -100. GFP signal change (wild-type ribosome), % (concentration not given with the values). 350,000 tested, 1.6% active. AID 720706;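 active = significant combined selectivity score with lowered wild-type GFP, culture density cut under 30%, mutant RFP and density less affected; inactive = any of these conditions unmet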
F508del corr = CFTR F508del correction in bronchial cells. CFBE cells, YFP halide quenching; stimulated with forskolin plus potentiator P3; % fluorescence drop versus neutral controls. activity (quench increase), % at 7.58 µM. 350,000 tested, 0.36% active. AID 720511;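 active = mean added fluorescence quench of at least 8% versus neutral control, with both replicates also reaching 8%; inconclusive = only one of the mean or replicate conditions met; inactive = mean below 8% and not both replicates reaching 8%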;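 note: cells transiently co-express mutant CFTR-F508del with the halide-sensitive YFP; corrector assay measuring rescue of mutant channel to the surface after 24 h compound exposure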
HIV Env fusion = blocks HIV Env-driven cell-cell fusion; HeLa-JRFL Env/CEM21 cell fusion, luciferase; inhibition, % at 12.3 µM; 360,000 tested, 1.1% active; AID 651610;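 active = mean replicate inhibition score of at least 50 and every replicate individually at or above 50; inconclusive = only one of the two criteria met; inactive = mean below 50 and not all replicates reaching 50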
A number is an active result; – = inactive; ? = inconclusive; · = not tested or not shown; [ ] = another dose, or the depositor's remark.

SMILES	INS-1E GSIS act	miR122 inh	Cneo AK release	rRNA inh HTS	F508del corr	HIV Env fusion
CCOc1ccc(S(=O)(=O)Nc2cc(C)ccn2)c2ccccc12	·	236.7	–	·	·	–
CCN1C(=O)[C@H]2[C@@H](c3ccc(C)cc3)N3C(=O)N(c4cccc(Br)c4)C(=O)[C@@]3(CC(C)C)[C@H]2C1=O	·	–	–	–	–	104.3
COc1ccc(N=c2scc(-c3ccc(OC)cc3)n2CCO)cc1	·	–	–	·	·	71
CCc1ccc(C(=O)CSc2nc(C)cc(=O)[nH]2)cc1	–	·	·	-27	–	–
Cc1cccc(Cn2ccc(-c3ccc(Cl)cc3)c(C#N)c2=O)c1	95.5	–	–	·	·	·
COc1ccccc1CCn1cnc(-c2ccccc2OC)c1CC(C)C	65	·	·	–	–	–
CC(=O)N1CC(C)Sc2ccc(S(=O)(=O)NCc3ccc(F)cc3)cc21 (stereo not given)	–	?	–	-26	–	–
O=C(Nc1ccc(OC(F)(F)F)cc1)N1CCN(c2ccnc3cc(Cl)ccc23)CC1	–	–	·	-29	–	–
O=C(C[C@@H]1CC[C@H](NC(=O)Cc2ccccn2)[C@@H](CO)O1)NCCc1ccccc1	–	·	95	–	–	–
Oc1ccc(Br)cc1-c1ccnn1-c1ccccc1	–	–	–	-39.0	–	–
CCCNC(=O)NC[C@@H]1[C@@H](c2ccc(C3=CCCC3)cc2)[C@@H](CO)N1C(=O)CC	–	143[16.7 µM]	–	–	–	·
COc1ccc2c3c([nH]c2c1)[C@H](CO)N(C(=O)C1CCOCC1)CC31CN(C)C1	–	·	·	–	·	·
O=C(C[C@H]1C[C@H]2c3cc(NC(=O)NC4CCCC4)ccc3O[C@H]2[C@H](CO)O1)NCc1ccc(-c2ccccc2)cc1	–	–	–	–	–	·
CN(C)C(=O)[C@H]1[C@H](CO)[C@H]2Cn3c(ccc(-c4ccccc4F)c3=O)[C@@H]1N2C(=O)c1cccnc1	–	–	–	–	–	·
CCCCNc1c(-c2ccc(SC(C)CC)c(OC)c2)nc2ccc(Cl)cn12 (stereo not given)	–	–	–	–	–	–
O=C(C[C@@H]1CC[C@H]2[C@@H](COC[C@@H](O)CN2S(=O)(=O)c2ccc(Oc3ccccc3)cc2)O1)Nc1ccccc1	–	–	–	–	–	·
CCCNC(=O)C[C@@H]1C[C@@H]2c3cc(NS(=O)(=O)c4cccc(OC)c4)ccc3O[C@@H]2[C@@H](CO)O1	–	–	–	–	–	·
CCCN=C1CC(C)(C)CC(=O)/C1=C(/O)CCC	–	–	·	–	–	–
COc1cc(NC2c3ccccc3C(=O)N2Cc2ccc3c(c2)OCO3)cc(OC)c1OC (stereo not given)	–	–	–	–	–	87
CN(C)S(=O)(=O)c1ccc2c(c1)/C(=C/c1cc3c([nH]1)CCCC3)C(=O)N2	–	–	–	–	8.6	–
CC(=O)N1C[C@@H]2C(c3ccc(Br)cc3)[C@H](C1)N2C(C)=O (stereo not given in full)	–	·	·	–	·	·
Cc1c(C(=O)N/N=C/c2c(O)ccc3ccccc23)nnn1-c1nonc1N	–	–	–	–	14	–
N#C[C@@H]1[C@H](c2ccccc2-c2cccc(F)c2)[C@@H](CO)N1C(=O)NC1CCCCC1	–	·	·	–	·	·
Cc1ccc(C2C(C#N)=C3N=C(N)c4ccccc4N3C3=C2C(=O)CCC3)cc1 (stereo not given)	–	–	–	–	–	–
Cc1cccc(N2C(=O)N3[C@H](c4ccc(Br)cc4)[C@@H]4C(=O)N(C(C)(C)C)C(=O)[C@@H]4[C@]3(C)C2=O)c1	–	–	–	–	–	112
SMILES	INS-1E GSIS act	miR122 inh	Cneo AK release	rRNA inh HTS	F508del corr	HIV Env fusion
O=C(c1cc(COc2ccc3ncccc3c2)on1)N1CCCC1	–	–	–	-24	–	–
O=C1NC[C@@H](CCCCN2C[C@H](Cc3ccccc3)N(CCc3ccc(O)cc3)C(=O)C2=O)N(CC2CCCCC2)C1=O	–	·	·	–	–	–
Oc1c(C(c2ccccc2)N2CCOCC2)ccc2ccccc12 (stereo not given)	–	–	–	–	–	72
Cc1noc(C)c1NC(=O)Nc1ccc2c(c1)C(=O)N([C@H](C)CO)C[C@H](C)[C@H](CN(C)CC1CCCCC1)OCCCC[C@H](C)O2	–	–	–	–	–	–
COc1cccc(C(=O)Nc2ccc3[nH]c(=O)[nH]c3c2)c1OC	–	–	–	–	–	60
CNc1snc(C)c1C(=O)OCC(=O)c1ccc(Cl)cc1	–	·	–	–	–	·
CCN1/C(=C/c2ccc3cc(C)ccc3[n+]2C)Sc2ccc3sccc3c21	–	–	–	–	–	61
C[C@@H]1CN([C@H](C)CO)C(=O)c2cccc(NC(=O)c3cnccn3)c2O[C@H]1CN(C)S(=O)(=O)c1cccs1	–	–	–	–	–	–
COCCn1c(C)cc(C2=NNC(=Nc3ccc(Cl)cc3Cl)SC2)c1C	·	–	–	·	·	–
COc1cc(/C=C(\C#N)C(=O)N2CCc3ccccc32)ccc1O	–	–	–	-33	–	–
COc1ccc(-n2c(C)cc(C(=O)NC3CCCCC3)c2C)cc1	–	·	–	-23	–	·
O=c1c2ccccc2sc2c(CO)ccc(NCCN3CCCCC3)c12	·	·	·	·	17	–
COc1ccc(NC(=O)N(C)C[C@H]2OCCCC[C@H](C)Oc3ccc(NC(=O)c4ccccc4)cc3C(=O)N([C@H](C)CO)C[C@H]2C)cc1	–	·	·	–	–	–
CO[C@H]1CN(C)C(=O)c2ccc(NC(=O)C3CCCCC3)cc2OC[C@@H](C)N(Cc2nccs2)C[C@@H]1C	–	–	–	–	–	·
Cc1ccccc1-c1ccc2c(c1)O[C@H](CN(C)C(=O)Nc1ccc(F)cc1)[C@@H](C)CN([C@H](C)CO)S2(=O)=O	–	–	–	–	–	?
CNc1nc(Cl)nc2c1ncn2-c1ccccc1	87	–	–	–	–	–
COc1ccc(NC(=O)N(C)C[C@@H]2OCCCC[C@@H](C)Oc3ccc(NC(=O)Nc4ccc5c(c4)OCO5)cc3C(=O)N([C@H](C)CO)C[C@H]2C)cc1	–	–	–	–	–	–
Cc1ccc(S(=O)(=O)N2CCOCC2)cc1NC(=O)COC(=O)c1cccnc1Cl	–	·	·	–	–	–
Cc1cccc(NNC(=O)C(=O)NNc2cccc(C)c2)c1	–	–	–	–	–	–
C[C@H]1CCCCO[C@@H](CN(C)C(=O)c2ccccc2)[C@@H](C)CN([C@@H](C)CO)C(=O)c2cc(NS(=O)(=O)c3ccc(Cl)cc3)ccc2O1	–	–	–	–	–	–
COc1cccc(NC(=O)NCCc2ccc(Cl)cc2)c1	–	–	–	-24	–	–
COc1ccc(S(=O)(=O)N2CCN(CCOc3ccccc3Cl)CC2)cc1OC	–	·	·	–	17.5	·
COc1ccc(-c2nc3cccc(C)n3c2NCc2ccco2)cc1OC	65.3	–	–	·	·	·
Cc1c(C(=O)NC2CCN(Cc3ccccc3)C2)oc2ccc(Br)cc12 (stereo not given)	–	·	–	–	–	–
CN(Cc1c(C(=O)N/N=C/c2c(F)cccc2Cl)nnn1-c1nonc1N)c1ccccc1	–	–	–	-22	–	–
O=C(COC(=O)CCCc1nc2ccccc2s1)NC(=O)NCc1ccco1	–	–	–	-19	–	–
Cc1ccc(C(=O)N/C(=C/c2cccs2)C(=O)N2CCCCCC2)cc1	·	·	–	·	·	–
